Screening data: PubChem BioAssay, several laboratories
SKKanGAS inh = SKKanGAS growth inhibition; S. pyogenes SKKanGAS, kanamycin growth, BacTiter-Glo, 6 h; inhibition, % at 7.5 µM; hit rate 1.3% among 300,000; AID 1662;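 active = mean replicate score, as percent of positive control median, at least 50; inconclusive = mean below 50 but one replicate at or above 50; inactive = mean and every replicate below 50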;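 also: strain carries kanamycin resistance gene driven by streptokinase promoter and grows in 40 µg/ml kanamycin; loss of luminescence reflects streptokinase promoter inhibition or plain growth inhibition; 0% = median of DMSO wells and 100% = positive control at its reference dose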
Beta cell apopt = blocks beta cell apoptosis. protection from apoptosis, % (test concentration not listed). INS-1E cytokine-induced death, ATP luminescence, 48 h; percent of positive-control rescue, neutral wells zero. AID 435005. hit rate 0.8% among 300,000;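 active = Every replicate reaches about 75%, or at least half do and their mean reaches it too, limit read from the data; inconclusive = At least half of replicates reach the limit but their mean does not; inactive = Under half of replicates reach the limit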;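 also: 0% = cytokine-treated negative control wells and 100% = positive control rescue; higher means more ATP so stronger rescue from cytokine killing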
CSC inhib = cancer stem cell inhibition; cancer stem cell-like cells viability, luminescence; inhibition, % at 7.5 µM; hit rate 1.1% among 300,000; AID 2717; in the data active = inhibition above about 75%; inconclusive = no clear call, values can overlap the other calls; tested in HMLE shEcad cells
T cruzi repl = blocks replication of Trypanosoma cruzi. hit rate 1.4% among 300,000. inhibition, % (no concentration beside the values). AID 1885. T. cruzi beta-gal in NIH3T3, luminescence, 90 h;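 active = mean inhibition across valid replicates above about 55%, limit read from the data; inconclusive = mean below that limit but half or more replicates reach it; inactive = mean below it, under half of replicates reach it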;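 also: signal also drops with host cell toxicity which is not excluded here; 0% = plate median of DMSO wells and 100% = zero luminescence signal; higher percent means less beta-gal luminescence so fewer parasites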
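System – NIH/3T3 host cells with β-galactosidase reporter T. cruzi · Doses – single 50 nL compound addition per well in DMSO · Reagent – 5000 T. cruzi trypomastigotes/well · Medium – Low-serum DMEM with 2% FBS · Timing – ≥90 h infection period, 3 h prior cell attachment · Evaluation – parasite load inhibition, % · Technique – GalScreen luminescence, 60 min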
Lmaj promast = reduces viability of Leishmania major promastigotes | hit rate 9% among 200,000 | resazurin fluorescence viability | AID 1063 | inhibition, % at 10 µM; in the data active = inhibition above about 50%;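 also: promastigotes grown with compound for 44 hours at 28 °C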
Mdm2 MdmX PPI = inhibitors of human Mdm2/MdmX interaction | hit rate 3% among 330,000 | inhibition, % at 8 µM | O15151+Q00987 | AID 485346 | SaOS-2 split-luciferase Mdm2/MdmX complementation, luminescence;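 active = inhibition of at least 50% at 8 µM in the primary screen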
The depositor's hits bear a star; ? = inconclusive; · = not tested or not shown; ! = not active in a repeat. The list is not random: actives were taken first. Their share in the collection is about 9.4%.

SMILES | SKKanGAS inh | Beta cell apopt | CSC inhib | T cruzi repl | Lmaj promast | Mdm2 MdmX PPI
Cc1cccc(S(=O)(=O)Nc2cc(Cl)ccc2N2CCOCC2)c1 | · | 24 | -10 | · | · | 27
O=C(C1=C[C@@H](c2ccc(C(F)(F)F)cc2)C[C@@H](OCc2ccc(CO)cc2)O1)N1CCN(Cc2ccc3c(c2)OCO3)CC1 | 11 | 6 | 44 | 30 | 56* | 31
Cc1oc(-c2ccccc2)nc1Cn1cccc1C1=NC(c2ccccc2)CO1 (stereo unspecified) | 69* | 6 | 37 | 9 | 8 | 21
COc1ccc(-c2nc(C(N)=O)c3[nH]c(=O)n(-c4cccc(Cl)c4)c3n2)cc1OC | 28 | · | · | 5 | 60* | ·
COc1ccc(NCc2ccc([N+](=O)[O-])s2)cc1 | 2 | · | 17 | 37 | 73* | 23
Cc1cc(C)cc(OCC(=O)N(Cc2ccc(N(C)C)cc2)C2CCS(=O)(=O)C2)c1 (stereo unspecified) | 6 | · | -5 | 1 | · | 21
N#Cc1ccccc1CSc1ccc(-c2nc3ccccc3[nH]2)cn1 | 1 | · | · | 13 | 22 | -8
COc1ccc(CC(=O)OCC(=O)c2ccc(S(=O)(=O)N3CCCCC3)cc2)cc1 | · | -6 | 0 | · | · | 0
Cc1cc(=O)oc2cc(OCC(=O)N/N=C/c3cc([N+](=O)[O-])ccc3O)ccc12 | 16 | 2 | 18 | 3 | -3 | ·
C/C(CC(=O)Nc1ccc2ccccc2c1)=N\NC(=O)c1ccc(O)c(O)c1 | -5 | -4 | 2 | 0 | · | 20
c1ccc(-n2ncc3c(NCc4ccc5c(c4)OCO5)ncnc32)cc1 | -8 | -4 | 5 | 11 | 3 | -5
O=C(C1=C[C@@H](c2ccc(Br)cc2)C[C@@H](OCc2ccc(CO)cc2)O1)N1CCN(Cc2ccc3c(c2)OCO3)CC1 | 20 | 8 | 43 | 36 | 56* | 21
COC1=C(Nc2ccc(O)cc2)C(=O)c2ccccc2C1=O | 12 | 52 | 21 | -27 | 53* | -32
CCN1C(=O)/C(=C/c2cccs2)SC1=Nc1ccc(OC)cc1 | -5 | 4 | 16 | 13 | 11 | -15
CN(c1ccccc1)S(=O)(=O)c1cccc(NC(=O)c2ccc3ncsc3c2)c1 | 7 | 10 | 4 | -6 | · | 27
C=C(C)[C@H]1CC=C(C)C(=O)C1 | · | -4 | -11 | · | · | 10
COc1cccc(NC(=O)CC2COc3ccccc3O2)c1 (stereo unspecified) | -2 | 4 | -11 | -7 | 57* | -40
CNC(=S)N1CCN(c2c(F)cc3c(=O)c(C(=O)O)cn(C4CC4)c3c2OC)CC1C (stereo unspecified) | 104* | 7 | -15 | -11 | -3 | 16
OCc1ccnc2c(O)cccc12 | -1 | 12 | 2 | 57* | 100* | 21
Cc1onc(-c2ccccc2)c1C(=O)NCC(O)c1ccccc1 (stereo unspecified) | -2 | · | · | -10 | · | 7
Cc1ccc(C(=O)Cn2c(=N)n(CCN3CCOCC3)c3ccccc32)cc1 | · | -5 | 0 | · | · | -11
CC(C)CN1CCN(CCCc2ccccc2)C(CCO)C1 (stereo unspecified) | -1 | · | 24 | 5 | · | -1
O=C(Nc1ccc([N+](=O)[O-])cn1)c1cc(-c2cccc(Cl)c2)nc2ccccc12 | 9 | 2 | 14 | 56* | 6 | 13
COc1ccc(-c2n(CC(=O)OC3CC(C)CCC3C(C)C)c3ccccc3[n+]2C)cc1 (stereo unspecified) | 18 | · | · | 39 | 101* | ·
Cc1cc(=O)n2c(n1)NC(Nc1cccc(C)c1C)=NC2c1ccccc1 (stereo unspecified) | -2 | -2 | -9 | -2 | · | 20
SMILES | SKKanGAS inh | Beta cell apopt | CSC inhib | T cruzi repl | Lmaj promast | Mdm2 MdmX PPI
COc1ccc(SCC(=O)c2cc(C)c(OC(=S)N(C)C)c(C)c2)cc1 | 27 | 8 | -14 | 11 | 2 | -51
Cc1nnc(SCC(=O)Nc2nc(-c3ccc(F)cc3)cs2)[nH]c1=O | 1 | -4 | -6 | -26 | -4 | -7
CC(=O)Oc1c(Cl)cc(N(C(C)=O)S(=O)(=O)c2ccccc2)c2ccccc12 | 0 | 95* | 12 | -11 | · | 23
Cn1nc(-c2ccc(C(=O)NCCO)cc2)c2ccccc2c1=O | -3 | 2 | 11 | -20 | · | 4
CN1CCC(N(C)S(=O)(=O)c2ccc(NC(=O)COc3cccc(Cl)c3)cc2)CC1 | 8 | -1 | -3 | 56* | · | 24
COc1ccccc1/C=C/C(=O)c1ccc(Cl)cc1 | -13 | · | · | 18 | 86* | 25
CC(C)NC(=S)N/N=C1\CCCCC1C1CCCCC1 (stereo unspecified) | ? | 12 | 8 | 18 | 100* | -18
Cc1nn(C)cc1/C=C1\SC(=S)NC1=O | 15 | · | 3 | 3 | -2 | 9
C=C(C)COc1ccc(-c2nc(N)nc(C(F)(F)F)c2-c2ccc(OC)cc2)c(O)c1 | 34 | -2 | 50 | 56* | · | 35
Nc1nnc(CC(=O)N/N=C/c2ccc(-c3ccccc3Cl)o2)s1 | -8 | -6 | -8 | -1 | -4 | 18
O=C(Nc1cccc(Cl)c1N1CCCC1)c1cc2ccccc2o1 | 73* | 8 | 74 | 30 | 6 | -30
Cc1ccccc1Cn1c(=N)n(CC(O)c2ccco2)c2ccccc21 (stereo unspecified) | 6 | 10 | -7 | -38 | 78* | 38
CCOC(=O)c1cc(C(=O)OCC)c(=O)[nH]c1N1CCCC1 | 3 | -3 | -44 | 5 | -2 | -12
CC(=O)C1=C(C)NC(SCC(=O)c2ccc(Cl)c(Cl)c2)=C(C#N)C1c1ccco1 (stereo unspecified) | 56* | 100* | 157* | 34 | 78* | 8
Cc1ccc2[nH]c(CNC(=O)c3ccccc3F)cc2c1 | -2 | 0 | -22 | 0 | · | 3
Cc1cccc(NC(=S)N(CCCN2CCOCC2)C(C)c2cc3ccccc3o2)c1C (stereo unspecified) | -5 | -9 | 3 | 10 | 80* | 7
COc1ccccc1C(=O)C1CCCN(Cc2ccc3c(c2)OCCO3)C1 (stereo unspecified) | 8 | -5 | · | 46 | · | -15
COc1ccccc1N1CCN(Cc2nc(-c3ccc(F)cc3)oc2C)CC1 | -3 | 6 | -2 | 1 | 16 | 36
CCOC(=O)c1cnc(Nc2nc3ccccc3o2)nc1CN1CCN(C)CC1 | · | · | · | · | 76* | ·
O=C(CSc1ncnc2c1nnn2Cc1ccccc1)NC1CCCC1 | -3 | -11 | 5 | 52 | 10 | -5
CCc1cc2c(cc3c(=O)n(CC(=O)N4CCN(C)CC4)ncn32)s1 | -4 | -9 | -15 | -3 | · | 14
COc1ccc(S(=O)(=O)Oc2ccc3c(c2)O/C(=C\c2cccnc2)C3=O)cc1 | -4 | -5 | · | -2 | 86* | 0
